Results on 23 compounds are retold here after ChEMBL document CHEMBL3580630, “Design and Synthesis of a Screening Library Using the Natural Product Scaffold 3-Chloro-4-hydroxyphenylacetic Acid” (2015).

Each structure is given as a SMILES string. Calls of active or inactive are those of the source. No cut-off for these calls is given here. Bounds are passed on as bounds.

The test system of test [1] is LNCaP. The experiment in a line: Cytotoxicity against human LNCAP cells assessed as inhibition of cell proliferation at 10 uM after 72 hrs by Alamar blue assay relative to control. Type of test: functional.
The test system of test [2] is Plasmodium falciparum. The experiment in a line: Antiparasitic activity against asexual intraerythrocytic stage of Plasmodium falciparum 3D7 assessed as inhibition of parasite replication at 10 uM after 72 hrs by DAPI staining-based microscopic analysis relative to control. Type of test: functional. The conditions noted are these: 3D7, 72 h.
Test [3] concerns Trypanosoma brucei brucei. The experiment in a line: Antiparasitic activity against bloodstream form of Trypanosoma brucei brucei 427 assessed as inhibition of parasite replication at 10 uM after 72 hrs by resazurin assay relative to control. To be noted: Trypanosoma brucei, 427, 72 h. Type of test: functional.
The subject of test [4] is PC-3. The test is described as follows: Antilipogenic activity in human PC3 cells assessed as reduction of cellular neutral lipid level at 10 uM after 48 hrs by nile red staining-based fluorescence microscopic analysis relative to control. Type of test: functional, cell-based. The essentials: (§1)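 Cells were grown 72 h in phenol-red-free RPMI-1640 with 5% CSS, then exposed 48 h to 10 µM compound in 0.3% DMSO. Controls were DMSO alone (negative) and TOFA (positive). Cells were fixed in 4% paraformaldehyde for 20 min on ice, then stained 20 min at room temperature in the dark with 1.0 µg/mL DAPI and 0.25 µg/mL Nile Red in PBS. Imaging was at 10×. Neutral lipids were read in the Cy3 channel and phospholipids in Cy5, as mean fluorescence intensity per cell (~1500 cells/treatment). Statistics used one-way ANOVA with Dunnett's test.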

The test system of test [5] is LNCaP. The experiment in a line: Antilipogenic activity in human LNCAP cells assessed as reduction of cellular phospholipid level at 10 uM after 48 hrs by nile red staining-based fluorescence microscopic analysis relative to control. Type of test: functional, cell-based. The method in brief:
as §1

Test [6] has as its system LNCaP. The test is described as follows: Antilipogenic activity in human LNCAP cells assessed as reduction of cellular neutral lipid level at 10 uM after 48 hrs by nile red staining-based fluorescence microscopic analysis relative to control. Type of test: functional, cell-based. The essentials:
as §1

Test [7] concerns PC-3. The test is described as follows: Antilipogenic activity in human PC3 cells assessed as reduction of cellular phospholipid level at 10 uM after 48 hrs by nile red staining-based fluorescence microscopic analysis relative to control. Type of test: functional, cell-based. The method in brief: as §1

As to `O=C(Cc1ccc(O)c(Cl)c1)NCCc1ccc(Br)cc1`, the inhibition at 10 µM in test [1], in test [2] and in test [3] was greater than 50% in each case.
Regarding `O=C(Cc1ccc(O)c(Cl)c1)NCCN1CCNCC1`, the inhibition at 10 µM in test [1], in test [2] and in test [3] was greater than 50% in each case.
Consider `O=C(Cc1ccc(O)c(Cl)c1)NCc1cccc(F)c1`, for which the outcome in test [4], in test [5], in test [6] and in test [7] was Active. For the same compound, the inhibition at 10 µM in test [1], in test [2] and in test [3] was greater than 50% in each case.
Consider `CN(C)CCNC(=O)Cc1ccc(O)c(Cl)c1`, for which the inhibition at 10 µM in test [1], in test [2] and in test [3] was greater than 50% throughout.
Turning to `CN(C)CCCNC(=O)Cc1ccc(O)c(Cl)c1`, the inhibition at 10 µM in test [1], in test [2] and in test [3] was greater than 50% each time.
`O=C(Cc1ccc(O)c(Cl)c1)NCCc1ccccn1`: the inhibition at 10 µM in test [1], in test [2] and in test [3] was greater than 50% in each case.
`O=C(Cc1ccc(O)c(Cl)c1)NCCc1cccc(F)c1`: the inhibition at 10 µM in test [1], in test [2] and in test [3] was greater than 50% each time.
In the case of `CCN(CC)CCCNC(=O)Cc1ccc(O)c(Cl)c1`, the inhibition at 10 µM in test [1], in test [2] and in test [3] was greater than 50% in each case.
`O=C(Cc1ccc(O)c(Cl)c1)NCc1ccccc1F`: the outcome in test [4], in test [5], in test [6] and in test [7] was Active. The inhibition at 10 µM in test [1], in test [2] and in test [3] was greater than 50% in each case.
For `O=C(Cc1ccc(O)c(Cl)c1)NCCc1ccccc1F`, the inhibition at 10 µM in test [1], in test [2] and in test [3] was greater than 50% in each case.
In the case of `O=C(Cc1ccc(O)c(Cl)c1)NCCc1ccc(F)cc1`, the inhibition at 10 µM in test [1], in test [2] and in test [3] was greater than 50% throughout.
As to `O=C(Cc1ccc(O)c(Cl)c1)NCc1ccc(Br)cc1`, the inhibition at 10 µM in test [1], in test [2] and in test [3] was greater than 50% each time.
In the case of `O=C(Cc1ccc(O)c(Cl)c1)NCc1ccc(F)cc1`, the result in test [4], in test [5], in test [6] and in test [7] was Active. For the same compound, the inhibition at 10 µM in test [1], in test [2] and in test [3] was greater than 50% in each case.
In the case of `O=C(O)Cc1ccc(O)c(Cl)c1`, the inhibition at 10 µM in test [1], in test [2] and in test [3] was greater than 50% throughout.
Consider `O=C(Cc1ccc(O)c(Cl)c1)NCCc1ccc(Cl)cc1`, for which the inhibition at 10 µM in test [1], in test [2] and in test [3] was greater than 50% in each case.
For `O=C(Cc1ccc(O)c(Cl)c1)NCCc1ccccc1`, the inhibition at 10 µM in test [1], in test [2] and in test [3] was greater than 50% in each case.
For the compound `CCCCCCCCCCCCCCOc1ccc(C(=O)O)o1`, the result in test [4] and in test [6] was Active. Further, the outcome in test [5] and in test [7] was inactive.
Regarding `CCN(CC)CCNC(=O)Cc1ccc(O)c(Cl)c1`, the inhibition at 10 µM in test [1], in test [2] and in test [3] was greater than 50% throughout.
As for `O=C(Cc1ccc(O)c(Cl)c1)NCc1ccccc1`, the inhibition at 10 µM in test [1], in test [2] and in test [3] was greater than 50% throughout.
Turning to `CC(C)CCNC(=O)Cc1ccc(O)c(Cl)c1`, the inhibition at 10 µM in test [1], in test [2] and in test [3] was greater than 50% each time.
Consider `COC(=O)Cc1ccc(O)c(Cl)c1`, for which the inhibition at 10 µM in test [1], in test [2] and in test [3] was greater than 50% each time.
`O=C(Cc1ccc(O)c(Cl)c1)NCCN1CCOCC1`: the inhibition at 10 µM in test [1], in test [2] and in test [3] was greater than 50% throughout.
Turning to `O=C(Cc1ccc(O)c(Cl)c1)NCc1ccc(Cl)cc1`, the inhibition at 10 µM in test [1], in test [2] and in test [3] was greater than 50% in each case.
